The text below walks through data of ChEMBL document CHEMBL3868612, “Discovery of a potent and selective ROMK inhibitor with improved pharmacokinetic properties based on an octahydropyrazino[2,1-c][1,4]oxazine scaffold” (Bioorg Med Chem Lett, 2016).

The target in series [1] is T1, Voltage-gated inwardly rectifying potassium channel KCNH2 (Homo sapiens, UniProt Q12809). The series is described as follows: Displacement of 35S-MK499 from human ERG expressed in HEK293 cell membranes. In short, it runs like this: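 Membranes were prepared from HEK-293 cells stably expressing hERG. Binding was measured as displacement of 35S-MK499.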
In general terms: Displacement assays read how much labelled ligand stays bound in the presence of the test substance.

The nature of series [2]: Half life in Sprague-Dawley rat at 0.5 mg/kg, iv or 1 mg/kg, po. The series is classed as ADME, organism-based. Particulars: in vivo.
In series [3] the test system is CHO. The series is described as follows: Selectivity ratio of IC50 for displacement of 35S-MK499 from human ERG to IC50 for human ROMK expressed in CHO cells. The series is classed as cell-based.
Series [4] concerns the target T2, ATP-sensitive inward rectifier potassium channel 1 (Homo sapiens, UniProt P48048).
T2 sequence (P48048 whole entry): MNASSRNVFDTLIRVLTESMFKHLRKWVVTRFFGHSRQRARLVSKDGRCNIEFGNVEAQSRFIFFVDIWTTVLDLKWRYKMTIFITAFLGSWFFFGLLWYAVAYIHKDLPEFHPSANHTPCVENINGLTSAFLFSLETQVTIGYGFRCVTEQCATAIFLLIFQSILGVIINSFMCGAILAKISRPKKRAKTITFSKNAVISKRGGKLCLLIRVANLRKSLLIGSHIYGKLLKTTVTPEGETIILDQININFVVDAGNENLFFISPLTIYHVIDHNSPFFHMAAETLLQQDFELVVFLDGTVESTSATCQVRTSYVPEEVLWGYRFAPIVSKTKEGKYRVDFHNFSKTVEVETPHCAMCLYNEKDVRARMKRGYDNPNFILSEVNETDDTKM
The series is described as follows: Inhibition of human ROMK expressed in CHO cells after 6 mins at -70 mV holding potential by electrophysiology method. The series is classed as cell-based.

The target in series [5] is T1, Voltage-gated inwardly rectifying potassium channel KCNH2. Put plainly: Inhibition of human ERG by electrophysiology method.
The nature of series [6]: Oral bioavailability in Sprague-Dawley rat at 1 mg/kg. It counts as ADME, organism-based. Particulars: in vivo.
The nature of series [7]: Dose normalized AUC in Sprague-Dawley rat at 1 mg/kg, po. Particulars: in vivo. It counts as ADME, organism-based.
Series [8] can be described thus: Half life in po dosed human. It counts as ADME, organism-based. Particulars: in vivo.
Series [9] can be described thus: Oral bioavailability in Sprague-Dawley rat at 2 mg/kg. The series is classed as ADME, organism-based. Particulars: in vivo.
The nature of series [10]: Dose normalized AUC in Sprague-Dawley rat at 2 mg/kg, po. It counts as ADME, organism-based. Particulars: in vivo.
Series [11] can be described thus: Half life in Sprague-Dawley rat at 1 mg/kg, iv or 2 mg/kg, po. It counts as ADME, organism-based. Particulars: in vivo.

T1 sequence (Q12809 whole entry): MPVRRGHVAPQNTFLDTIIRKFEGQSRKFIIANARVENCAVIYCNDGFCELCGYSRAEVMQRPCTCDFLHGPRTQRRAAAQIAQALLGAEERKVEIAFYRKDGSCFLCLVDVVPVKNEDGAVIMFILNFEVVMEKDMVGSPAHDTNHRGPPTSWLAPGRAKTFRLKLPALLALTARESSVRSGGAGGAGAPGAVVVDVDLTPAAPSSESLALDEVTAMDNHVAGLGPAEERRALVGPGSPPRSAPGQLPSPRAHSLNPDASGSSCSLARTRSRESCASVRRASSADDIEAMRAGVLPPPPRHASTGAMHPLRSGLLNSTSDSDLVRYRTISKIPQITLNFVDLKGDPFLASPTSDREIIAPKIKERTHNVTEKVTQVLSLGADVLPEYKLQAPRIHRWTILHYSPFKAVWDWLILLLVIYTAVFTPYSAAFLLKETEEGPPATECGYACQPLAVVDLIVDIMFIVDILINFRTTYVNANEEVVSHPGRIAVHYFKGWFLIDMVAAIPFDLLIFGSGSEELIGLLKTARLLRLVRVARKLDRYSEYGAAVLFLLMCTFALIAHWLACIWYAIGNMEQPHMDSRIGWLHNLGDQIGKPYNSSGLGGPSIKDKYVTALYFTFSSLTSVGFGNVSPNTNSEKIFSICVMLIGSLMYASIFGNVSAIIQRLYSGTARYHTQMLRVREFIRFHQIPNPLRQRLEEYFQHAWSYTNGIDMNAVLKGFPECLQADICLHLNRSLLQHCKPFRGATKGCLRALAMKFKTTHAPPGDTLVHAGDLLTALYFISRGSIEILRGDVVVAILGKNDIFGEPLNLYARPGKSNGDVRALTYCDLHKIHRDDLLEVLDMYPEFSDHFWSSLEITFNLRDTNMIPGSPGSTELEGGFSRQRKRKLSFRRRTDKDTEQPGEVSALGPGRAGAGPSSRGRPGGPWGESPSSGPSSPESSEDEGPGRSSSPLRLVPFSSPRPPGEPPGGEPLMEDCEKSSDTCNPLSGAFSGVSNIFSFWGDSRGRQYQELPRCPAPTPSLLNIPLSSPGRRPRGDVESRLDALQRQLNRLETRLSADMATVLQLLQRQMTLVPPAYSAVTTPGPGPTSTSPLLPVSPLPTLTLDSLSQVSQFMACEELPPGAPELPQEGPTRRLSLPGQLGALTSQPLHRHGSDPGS

Usually IC50 stands for the midpoint of a concentration-inhibition curve. A word on the half-life: it is the time in which the quantity being followed falls by half. Lower therefore signals rapid decline. One may read the bioavailability as dose-corrected exposure relative to a reference, in per cent. `Cc1c([C@H]2CN3CCN(C(=O)Cc4ccc(-n5cnnn5)nc4)C[C@H]3CO2)ccc2c1COC2=O`: the figures for the IC50 in [1], in series [4] and in series [5] were 26.8 µM, 0.088 µM and 56.5 µM, respectively. The half-life in [2] is 40.2 min. Moreover, the Ratio IC50 in series [3] amounted to 305. In addition, in series [6], the bioavailability was determined as 46%. The AUC/dose in series [7] worked out at 0.32 µM·kg·h/mg.

`Cc1c([C@H]2CN3CCN(C(=O)Cc4ccc(-n5cnnn5)nn4)C[C@H]3CO2)ccc(F)c1C#N` showed an IC50 in series [4] of 0.086 µM. This lies in the double-digit nanomolar range.

Consider `Cc1c([C@H]2CN3CCN(C(=O)Cc4cnc(-n5cnnn5)cn4)C[C@H]3CO2)ccc(F)c1C#N`, for which the figures for the IC50 in series [4] and in [5] were 0.107 µM and 12.3 µM, respectively.

In series [4], `Cc1c([C@@H]2CN3CCN(C(=O)Cc4cnc(-n5cnnn5)nc4)C[C@H]3CO2)ccc(F)c1C#N` yielded an IC50 of 0.018 µM.

Turning to `Cc1c(C#N)cccc1[C@H]1CN2CCN(C(=O)Cc3ccc(-n4cnnn4)nc3)C[C@H]2CO1`, the IC50 in series [4] came to 0.112 µM; in [5] it was 17.6 µM.

`O=C1OCCc2cc([C@@H]3CN4CCN(C(=O)Cc5ccc(-n6cnnn6)nc5)C[C@H]4CO3)ccc21` had a half-life in series [2] of 51 min. The compound also registered an IC50 in series [4] of 0.057 µM. In addition, the bioavailability in series [6] turned out to be 65%. Moreover, the AUC/dose in series [7] was 1.4 µM·kg·h/mg.

For `Cc1c([C@H]2CN3CCN(C(=O)Cc4ccc(-n5cnnn5)nc4)C[C@@H]3CO2)ccc2c1COC2=O`, the IC50 is 53.4 µM in [1] and 0.105 µM in [4]. Further, in series [3], the Ratio IC50 came out at 508.

In series [4], `Cc1c(C#N)cccc1[C@@H]1CN2CCN(C(=O)Cc3ccc(-n4cnnn4)nc3)C[C@H]2CO1` registered an IC50 of 0.05 µM. This counts as double-digit nanomolar.

Turning to `Cc1c([C@H]2CN3CCN(C(=O)Cc4ccc(-n5cnnn5)nc4)C[C@H]3CO2)ccc(F)c1C#N`, the half-life in [2] is 87.6 min. The IC50 is 0.041 µM in series [4] and 12.5 µM in series [5]. This compound showed a bioavailability in [6] of 69%. Also, the AUC/dose in series [7] is 1.8 µM·kg·h/mg.

Consider `O=C1OCCc2cc([C@@H]3CN4CCN(C(=O)Cc5ccc(-n6cnnn6)cc5)C[C@H]4CO3)ccc21`, for which the IC50 in series [5] was > 30 µM.

`O=C1OCCc2cc([C@H]3CN4CCN(C(=O)Cc5ccc(-n6cnnn6)nc5)C[C@H]4CO3)ccc21` had an IC50 in [4] of 0.205 µM.

`Cc1c([C@@H]2CN3CCN(C(=O)Cc4ccc(-n5cnnn5)nc4)C[C@H]3CO2)ccc2c1COC2=O`: the values for the IC50 in series [1], in [4] and in [5] were 21.1 µM, 0.065 µM and 19.7 µM, respectively. Moreover, the half-life in series [2] was 60 min. Moreover, the Ratio IC50 in [3] came out at 325. Besides, the bioavailability in [6] was 82%. Further, the AUC/dose in series [7] came out at 2.05 µM·kg·h/mg.

`Cc1c([C@@H]2CN3CCN(C(=O)Cc4cnc(-n5cnnn5)cn4)C[C@H]3CO2)ccc(F)c1C#N` gave a half-life in series [2] of 84 min. Also, the IC50 in [4] is 0.033 µM; in series [5] it was 10 µM. The same compound returned a bioavailability in [6] of 100%. For the same compound, the AUC/dose in [7] was determined as 4.64 µM·kg·h/mg.

Turning to `Cc1c(C#N)cccc1[C@@H]1CN2CCN(C(=O)Cc3ccc(-n4cnnn4)nc3)C[C@@H]2CO1`, the half-life in series [2] was 98.4 min. In addition, the IC50 in [4] is 0.027 µM; in series [5], 14.8 µM. Also, the bioavailability in series [6] was 67%. The same compound gave an AUC/dose in series [7] of 2 µM·kg·h/mg.

Compound `Cc1cccc(Nc2ccncc2S(=O)(=O)NC(=O)NC(C)C)c1` [TORSEMIDE] gave a half-life in [8] of 180 min.

Compound `O=C(Cc1ccc(-n2cnnn2)nc1)N1CCN2C[C@H](c3ccc4nonc4c3)OC[C@@H]2C1` gave an IC50 in series [4] of 0.104 µM.

Regarding `O=C1OCCc2cc([C@H]3CN4CCN(C(=O)Cc5ccc(-n6cnnn6)nc5)C[C@@H]4CO3)ccc21`, the half-life in [2] was 45 min. The compound also registered an IC50 in series [4] of 0.165 µM. The same compound yielded a bioavailability in [6] of 98%. The AUC/dose in [7] is 2.25 µM·kg·h/mg.

`O=C(Cc1ccc(-n2cnnn2)nc1)N1CCN2C[C@@H](c3ccc4nonc4c3)OC[C@@H]2C1` gave an IC50 in [4] of 0.045 µM. In other words, the double-digit nanomolar range.

For `Cc1c([C@@H]2CN3CCN(C(=O)Cc4ccc(-n5cnnn5)nc4)C[C@@H]3CO2)ccc(F)c1C#N`, the values for the IC50 in series [4] and in series [5] were 0.06 µM and > 10 µM, respectively.

Regarding `Cc1c([C@H]2CN3CCN(C(=O)Cc4ccc(-n5cnnn5)cn4)C[C@H]3CO2)ccc(F)c1C#N`, the half-life in series [2] is 57.6 min. The IC50 was 0.07 µM in series [4] and 19.9 µM in [5]. In series [6], the bioavailability worked out at 68%.

In series [2], `Cc1c([C@H]2CN3CCN(C(=O)Cc4ccc(-n5cnnn5)nc4)C[C@H]3CO2)ccc2nonc12` gave a half-life of 58.2 min. Besides, the IC50 in series [4] was found to be 0.083 µM; in series [5], 10 µM. The compound further gave a bioavailability in [6] of 100%. For the same compound, in series [7], the AUC/dose stood at 1.8 µM·kg·h/mg.

On to `Cc1c([C@H]2CN3CCN(C(=O)Cc4cnc(-n5cnnn5)nc4)C[C@H]3CO2)ccc(F)c1C#N`, for which, in series [9], the bioavailability came out at 54%. The same compound registered an IC50 in series [4] of 0.039 µM. This compound returned an AUC/dose in [10] of 1.01 µM·kg·h/mg. Moreover, the half-life in series [11] was 81.6 min.

Turning to `Cc1c([C@H]2CN3CCN(C(=O)Cc4ccc(-n5cnnn5)nc4)C[C@@H]3CN2)ccc2c1COC2=O`, the IC50 was 22 µM in [1] and 0.14 µM in [4]. Further, the Ratio IC50 in series [3] worked out at 157.

In the case of `Cc1c([C@@H]2CN3CCN(C(=O)Cc4ccc(-n5cnnn5)nc4)C[C@@H]3CO2)ccc2c1COC2=O`, the IC50 in series [1] stood at 59.4 µM; in series [4], 0.086 µM; in series [5], 74.9 µM. Further, in series [2], the half-life is 48 min. The Ratio IC50 in series [3] was found to be 690. The bioavailability in series [6] was determined as 100%. The AUC/dose in [7] came out at 2.02 µM·kg·h/mg.

Regarding `Cc1c([C@@H]2CN3CCN(C(=O)Cc4ccc(-n5cnnn5)nc4)C[C@H]3CO2)ccc2nonc12`, the IC50 in series [4] is 0.072 µM; in series [5] it was > 10 µM.

As to `Cc1c([C@@H]2CN3CCN(C(=O)Cc4ccc(-n5cnnn5)nc4)C[C@H]3CS2)ccc2c1COC2=O`, the IC50 in [1] is 8.9 µM; in series [4], 0.1 µM. Also, the Ratio IC50 in series [3] stood at 89.

In series [2], `O=C1OCCc2cc([C@@H]3CN4CCN(C(=O)Cc5cnc(-n6cnnn6)nc5)C[C@H]4CO3)ccc21` showed a half-life of 29.4 min. For the same compound, the IC50 in series [4] is 0.26 µM; in series [5], > 90 µM. Besides, the bioavailability in series [6] is 12%. The AUC/dose in series [7] is 0.18 µM·kg·h/mg.

Take `Cc1c([C@@H]2CN3CCN(C(=O)Cc4ccc(-n5cnnn5)nc4)C[C@H]3CO2)ccc(F)c1C#N`: in series [2], the half-life is 63 min. Further, the IC50 worked out at 0.036 µM in series [4] and 10 µM in series [5]. In [6], this compound showed a bioavailability of 57%. The AUC/dose in [7] was 1 µM·kg·h/mg.
